Screening data: PubChem, Sanford-Burnham Center for Chemical Genomics
A selection: hits, their analogues and other compounds. The true share with any hit is near 1.2%.
PfGluPho inh: PfG6PD (Plasmodium falciparum) enzyme inhibition; inhibition, % at 20 µM; 0.78% of 350,000 active; PfGluPho enzyme, NADPH resazurin-diaphorase fluorescence; AID 504690;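 active = inhibition reaching at least a set limit at 20 µM in the primary screen, cut at about 59% in these data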
G6PDH CS: inhibits Leuconostoc G6PDH, flagging false hits in G6PDH-based assays | AID 1020 | 0.12% of 200,000 active | inhibition, % at 5 µM | Purified L. mesenteroides G6PDH, diaphorase/resazurin coupled fluorescence, 45 min; in the data active = inhibition above about 50%
Diaphorase inh: inhibits diaphorase or chemically oxidizes, flagging diaphorase assay artifacts. AID 1217. diaphorase resazurin-to-resorufin fluorescence, NADH, 16 min; bacterial (C. kluyveri) enzyme, not human. 0.69% of 190,000 active. inhibition, % at 20 µM;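 active = primary screen inhibition at 20 µM above a set limit, cut at about 50% in these data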
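System: Bacterial diaphorase enzyme (C. kluyveri) | Incubation: 16-min room-temperature incubation before reading | Benchmarks: No-NADH positive control and DMSO neutral control | Measured by: Resorufin fluorescence 544/590 nm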
Diaphorase act: activates diaphorase or chemically reduces, flagging diaphorase assay artifacts; Diaphorase/resazurin coupled assay, resorufin fluorescence, 16 min; stronger effect = higher value; 1 = vehicle wells, 0 = NADH-free wells; activation factor at 20 µM; 0.005% of 190,000 active; AID 1229;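 active = diaphorase activity raised at least twofold by the compound at 20 µM; inactive = activation factor below 2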
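System – purified diaphorase enzyme from Clostridium kluyveri · Input – enzyme 0.07 U/mL final · Also added – final NADH 0.114 mM, resazurin 0.1 mM · Measured by – fluorescence of resorufin, 544 nm excitation, 590 nm emission · Timing – 16 min enzyme reaction, ambient temperature · Measure – resorufin increase flagging diaphorase activators or reducers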
HKDC1 inh: blocks human hexokinase HKDC1 activity. Q2TB90. recombinant HKDC1, G6PDH/diaphorase resazurin coupled fluorescence. inhibition, % at 20 µM. 0.16% of 340,000 active;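 active = inhibition above about 35% when tested at 20 µM, limit read from the data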
Target sequence (Q2TB90 whole entry, looked up): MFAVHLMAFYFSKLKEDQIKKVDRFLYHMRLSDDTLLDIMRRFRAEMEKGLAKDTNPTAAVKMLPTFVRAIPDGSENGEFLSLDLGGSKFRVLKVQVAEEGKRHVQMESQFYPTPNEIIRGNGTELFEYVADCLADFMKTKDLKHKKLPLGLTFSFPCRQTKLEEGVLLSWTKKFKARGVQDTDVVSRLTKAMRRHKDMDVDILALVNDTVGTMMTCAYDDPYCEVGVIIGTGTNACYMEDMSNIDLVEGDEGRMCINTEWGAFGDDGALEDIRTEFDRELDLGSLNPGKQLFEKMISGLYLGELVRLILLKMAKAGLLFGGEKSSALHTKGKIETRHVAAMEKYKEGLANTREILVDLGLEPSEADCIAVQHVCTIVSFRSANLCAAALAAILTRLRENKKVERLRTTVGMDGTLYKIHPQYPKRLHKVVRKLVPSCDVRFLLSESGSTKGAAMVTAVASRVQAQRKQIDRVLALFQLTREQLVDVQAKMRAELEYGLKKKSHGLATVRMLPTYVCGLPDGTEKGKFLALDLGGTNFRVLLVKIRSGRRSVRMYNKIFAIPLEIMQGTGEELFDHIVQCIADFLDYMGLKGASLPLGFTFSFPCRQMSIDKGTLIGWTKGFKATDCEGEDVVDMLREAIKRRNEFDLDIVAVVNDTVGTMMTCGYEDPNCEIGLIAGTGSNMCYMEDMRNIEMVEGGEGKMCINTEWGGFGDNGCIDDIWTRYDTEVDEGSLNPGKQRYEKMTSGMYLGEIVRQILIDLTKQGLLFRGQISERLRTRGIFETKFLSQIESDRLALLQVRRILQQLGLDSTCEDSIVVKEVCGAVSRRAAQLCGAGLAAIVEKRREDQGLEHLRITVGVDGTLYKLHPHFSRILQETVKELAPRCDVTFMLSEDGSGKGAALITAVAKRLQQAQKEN
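Material – in-house recombinant HK5 (HKDC1) enzyme · Quantity – HKDC1 at 5 µg/mL · Buffer or medium – pH 8.0 Tris buffer with 10 mM MgCl2 · Reagent – glucose with 1 mM ATP · Dosing – single 20 µM dose · Times – reaction time 90 min, room temperature, protected from light · Technique – resorufin fluorescence at 613 nm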
Hits are given with their value; n = inactive; x = not tested or not shown.

SMILES | PfGluPho inh | G6PDH CS | Diaphorase inh | Diaphorase act | HKDC1 inh
N=c1c(S(=O)(=O)c2ccccc2)cc2c(=O)n3ccccc3nc2n1Cc1ccco1 | n | n | 51 | n | n
COc1cccc(S(=O)(=O)Nc2ccc3c(c2)[C@H]2C[C@H](CC(=O)N[C@@H](C)c4ccccc4)O[C@H](CO)[C@H]2O3)c1 | n | x | x | x | x
Cc1ccccc1NC(=O)c1ccc([N+](=O)[O-])o1 | n | n | n | n | n
O=C(c1ccc(CS(=O)c2ccccc2Cl)o1)N1CCN(C2CCCCC2)CC1 (configuration not stated) | n | x | x | x | x
Cc1c(Cl)cccc1NS(=O)(=O)c1ccc2c(c1)C1C=CCC1C(c1ccc(C(=O)O)cc1)N2 (configuration not stated) | n | n | 58.7 | n | n
CC(=O)N/N=C/c1c(C)[nH]n(-c2ccccc2)c1=O | n | n | 56 | n | n
CC(=O)Nc1ccc(N(C(=O)Cn2nnc3ccccc32)C(C(=O)NC2CCCC2)c2ccc(O)c(O)c2)cc1 (configuration not stated) | n | n | 55.9 | n | n
COc1ccc(S(=O)(=O)Nc2ccc3cn[nH]c3c2)cc1C | n | n | n | n | n
Nc1ccc2c(c1)Nc1ccccc1CC2 | n | n | 61.5 | n | n
Cc1cccc(NC(=O)CCCC(=O)OC(C)C(=O)c2ccccc2)c1 (configuration not stated) | n | x | x | x | n
COc1cccc2c(=O)c3cccc(N)c3[nH]c12 | n | n | 86 | n | n
COc1cc(CN2CCC(C(=O)N3CCCC(C)C3)CC2)cc(OC)c1O (configuration not stated) | n | 53 | n | n | n
COc1cc(C(=O)COC(=O)c2ccc3c(c2)OCCO3)cc(OC)c1OC | n | x | x | x | x
C[C@H](CO)N1C[C@H](C)[C@@H](CN(C)C(=O)Nc2ccccc2F)OCc2cnnn2CCCC1=O | n | x | x | x | x
CCOC(=O)C1CCCN(Cc2cc(OC)c(O)c(OC)c2)C1 (configuration not stated) | n | n | n | n | n
Cc1cccc(C(=O)Nc2nnc(S(=O)(=O)N(C)Cc3ccco3)s2)c1 | 95.4 | x | x | x | n
CC1CCC2(CC1)NC(=O)N(NC(=O)CCc1c[nH]c3ccccc13)C2=O (configuration not stated) | n | x | x | x | n
C[C@H](CO)N1C[C@H](C)[C@H](CN(C)Cc2cccc(C(F)(F)F)c2)OCc2ccccc2-c2c(n(C)c3ccccc23)C1=O | n | x | x | x | x
Cc1[nH]n(-c2ccccc2)c(=O)c1/C=N/NC(=O)COc1ccccc1[N+](=O)[O-] | n | n | 53 | n | n
CCCN1CCCc2cc(CN)ccc21 | 66 | 54 | n | n | n
COc1cc(CN2CCC(C(=O)NC3CCCC3)CC2)cc(OC)c1O | n | 53 | n | n | n
O=C(NCc1nnnn1-c1ccc(Cl)cc1)C(=O)c1c[nH]c2ccccc12 | n | x | x | x | x
Cc1ccc(Nc2c([N+](=O)[O-])ccc3c2=NC2(CCCCC2)N=3)cc1 | n | n | 51 | n | n
CCOc1cc(/C=N/N=C(N)N)ccc1OCc1ccc(Cl)cc1 | n | n | n | 2 | n
O=c1[nH]c(/C=C2\C=Nc3ccccc32)c(O)n1Cc1ccccc1F | n | n | 69 | n | n
SMILES | PfGluPho inh | G6PDH CS | Diaphorase inh | Diaphorase act | HKDC1 inh
CCN(CC)CCN1C(=O)C(O)=C(C(=O)c2ccco2)C1c1ccccn1 (configuration not stated) | n | n | 60.4 | n | n
Nc1nc(C(c2ccccc2)c2ccccc2)cs1 | n | x | x | x | n
COc1ccc2c(c1)CCc1c(C(=O)N3CCOCC3)noc1-2 | n | n | n | n | n
COc1cc(N/N=C/c2ccc(N(C)C)cc2)ncn1 | n | n | n | n | n
COc1ccc(-n2c(NC(=O)c3ccco3)c(C#N)c3nc4ccccc4nc32)cc1 | n | n | 70 | n | n
COc1ccc(-c2csc(NC(=O)c3ccccc3NS(=O)(=O)c3ccc(F)c(F)c3)n2)cc1 | n | n | 53 | n | n
Cc1snc(SCC(=O)c2ccc(F)cc2)c1C#N | n | n | n | n | n
CN(C)c1ccc(C=NN2C(=O)CSC2=S)c(Cl)c1 | n | x | x | x | x
CCCCCCN1C[C@@H](O)[C@H](n2cc(COC(=O)c3ccccc3)nn2)C[C@@H]1c1ccc(OC)cc1 | n | x | x | x | x
C#CCOCCOCCOCCNc1nc(N2CCN(C(=O)CCCCCCCCCCNC(=O)Cn3cc(CCCCCN)nn3)CC2)nc(N2CCN(C(=O)CCCCCCCCCCNC(=O)Cn3cc(CCCCCN)nn3)CC2)n1 | 77 | x | x | x | n
CCN(CC)C(=O)CSc1nc2c(sc(=S)n2-c2ccccc2)c(=O)n1-c1ccccc1OC | n | x | x | x | n
Fc1ccc(F)c(C2=NNC(=Nc3ccccc3F)SC2)c1 | n | n | n | n | n
